The text below walks through data of ChEMBL document CHEMBL1833856, “Discovery and kinetic evaluation of 6-substituted 4-benzylthio-1,3,5-triazin-2(1H)-ones as inhibitors of cathepsin B” (Eur J Med Chem, 2011).

Test [1] concerns the target T1, Cathepsin B (Homo sapiens, UniProt P07858). As to the kind of experiment: Inhibition of human recombinant cathepsin B assessed as formation of fluorescent degradation product AMC using Z-Arg-Arg-AMC as substrate at 50 uM by fluorescence microplate assay.
Test [2] has as its target Procathepsin L (Homo sapiens) (UniProt P07711). As to the kind of experiment: Inhibition of human recombinant cathepsin L expressed in Escherichia coli assessed as formation of fluorescent degradation product AMC using Z-Phe-Arg-AMC as substrate at 50 uM by fluorescence microplate assay.
The target of test [3] is T2, Pro-cathepsin H (Homo sapiens) (UniProt P09668).
T2 sequence (whole entry): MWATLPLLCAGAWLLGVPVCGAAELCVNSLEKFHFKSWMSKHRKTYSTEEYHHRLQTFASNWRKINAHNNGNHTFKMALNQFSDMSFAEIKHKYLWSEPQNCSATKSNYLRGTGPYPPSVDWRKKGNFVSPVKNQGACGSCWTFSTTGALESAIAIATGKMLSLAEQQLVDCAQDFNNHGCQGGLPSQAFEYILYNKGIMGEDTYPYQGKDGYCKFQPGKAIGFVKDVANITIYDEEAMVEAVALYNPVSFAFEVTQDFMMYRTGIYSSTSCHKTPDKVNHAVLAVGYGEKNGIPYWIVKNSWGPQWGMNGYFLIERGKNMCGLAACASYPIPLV
As to the kind of experiment: Inhibition of native cathepsin H isolated from human liver assessed as formation of fluorescent degradation product AMC using Arg-AMC as substrate at 50 uM by fluorescence microplate assay.

In test [4] the target is T1, Cathepsin B. Put plainly: Partial mixed-type inhibition of human recombinant cathepsin B assessed as formation of fluorescent degradation product AMC using Z-Arg-Arg-AMC as substrate by Michaelis-Menten method. The gist of the method: (§1)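 Recombinant human catB (133 pM) preactivated 5 min at 37 °C in 100 mM phosphate pH 6.0, 0.1% PEG 8000, 5 mM DTT, 1.5 mM EDTA, 5% DMSO. Initial hydrolysis rates taken across Z-Arg-Arg-AMC (60, 180, 360 µM, as added) and inhibitor (0–70 µM, as added). AMC read ex 380/em 460 nm at 37 °C. Duplicates, two independent runs. β fitted for ES-complex binding.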

Test [5] concerns the target T1, Cathepsin B. Put plainly: Inhibition of human recombinant cathepsin B assessed as factor by which the product formation changes when the inhibitor binds to the enzyme-substrate complex using Z-Arg-Arg-AMC as substrate by fluorescence microplate assay. The method in brief:
as §1

For test [6], the target named is T1, Cathepsin B. As to the kind of experiment: Reversible inhibition of human recombinant cathepsin B assessed as formation of fluorescent degradation product AMC using Z-Arg-Arg-AMC as substrate by Michaelis-Menten method. The gist of the method:
as §1

Chain of Procathepsin L (Homo sapiens) (P07711 114-333 limits assumed): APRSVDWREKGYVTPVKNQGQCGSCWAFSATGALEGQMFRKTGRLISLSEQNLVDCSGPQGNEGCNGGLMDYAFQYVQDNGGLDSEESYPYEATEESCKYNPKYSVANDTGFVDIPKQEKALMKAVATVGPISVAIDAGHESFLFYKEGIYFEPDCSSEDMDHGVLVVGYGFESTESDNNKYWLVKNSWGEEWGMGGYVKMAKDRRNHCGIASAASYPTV

By inhibition is commonly meant the relative decrease from the control value, in per cent. For `COc1ccc(CNc2nc(Cl)nc(Cl)n2)cc1`, the inhibition amounted to 3.99% at Cathepsin B [1], 0.48% in test [2] and 6.37% in test [3].

In the case of `COc1ccc(CNc2nc(Cl)nc(N(C)CCO)n2)cc1`, the inhibition on Cathepsin B [1] was found to be 0.92%; in test [2] it was 9.95%; in test [3] it was 7.12%.

As a reminder, the Ki is a dissociation constant, usually derived from enzyme kinetics or from competition with a known ligand. Consider `O=c1nc(SCc2ccccc2)nc(SCc2cccc(F)c2)[nH]1`, for which the results for the Ki at Cathepsin B [4] and at Cathepsin B [6] were 7.4 µM and 10.2 µM, respectively. For the same molecule, the inhibition in test [2] turned out to be 7.68%; in test [3], 4.18%. In addition, at Cathepsin B [5], the fold change (FC) was found to be 0.22.

Consider `Cc1ccc(-c2nc(S)[nH]c(=O)n2)cc1`, for which the inhibition was determined as 9.02% at Cathepsin B [1], 6.37% in test [2] and 6.58% in test [3].

Regarding `COC(=O)c1ccccc1Nc1nc(Cl)nc(Cl)n1`, the results for the inhibition (at Cathepsin B [1]; in test [2]; in test [3]) were -0.92%, 8.76% and -4.23%, respectively.

On to `N#Cc1ccc(CSc2nc(SCc3ccccc3)nc(=O)[nH]2)c(F)c1`, for which the values for the Ki on Cathepsin B [4] and on Cathepsin B [6] were 9.7 µM and 23 µM, respectively. Further, the fold change (FC) at Cathepsin B [5] stood at 0.07.

For `O=c1nc(SCc2ccccc2)nc(SCc2ccc(F)cc2)[nH]1`, the Ki stood at 13.8 µM at Cathepsin B [4] and 16.6 µM on Cathepsin B [6]. Further, at Cathepsin B [5], the fold change (FC) is 0.33.

For `CC(C)OC(=O)[C@H](C)NC(=O)c1ccc(Nc2nc(Cl)nc(Cl)n2)cc1`, the inhibition on Cathepsin B [1] was 1.68%; in test [2], -6.12%; in test [3] it was 3.02%.

With `O=c1nc(SCc2ccccc2)nc(SCc2ccccc2Cl)[nH]1`, the Ki on Cathepsin B [4] was 3.6 µM; at Cathepsin B [6], 7.2 µM. Moreover, at Cathepsin B [5], the fold change (FC) is 0.23.

As to `O=c1nc(-c2cccc([N+](=O)[O-])c2)nc(S)[nH]1`, the inhibition was 4.71% at Cathepsin B [1], 7.7% in test [2] and 7.97% in test [3].

Regarding `O=c1nc(SCc2ccccc2)nc(SCC2CCCCC2)[nH]1`, the Ki at Cathepsin B [4] was 3.3 µM; on Cathepsin B [6], 11.9 µM. Also, the inhibition is 76.2% in test [2] and 10.2% in test [3]. Moreover, the fold change (FC) at Cathepsin B [5] worked out at 0.12.

With `COc1ccccc1CSc1nc(SCc2ccccc2)nc(=O)[nH]1`, the figures for the Ki at Cathepsin B [4] and at Cathepsin B [6] were 4.4 µM and 15.6 µM, respectively. Besides, the inhibition stood at 79.6% at Cathepsin B [1], 61.3% in test [2] and 1.06% in test [3]. The fold change (FC) at Cathepsin B [5] is 0.22.

`O=c1nc(-c2ccccc2)nc(S)[nH]1`: the inhibition at Cathepsin B [1] is -3.22%; in test [2] it was -1.89%; in test [3], 4.86%.

Turning to `Clc1nc(Cl)nc(Nc2ccccc2Br)n1`, the inhibition on Cathepsin B [1] was -1.59%; in test [2], 0.59%; in test [3] it was 4.52%.

Regarding `O=c1nc(SCc2ccccc2)nc(SCc2ccccc2F)[nH]1`, the Ki was 9 µM on Cathepsin B [4] and 9.5 µM at Cathepsin B [6]. Further, the fold change (FC) on Cathepsin B [5] stood at 0.36.

Turning to `O=c1nc(SCc2ccccc2)nc(SCc2ccccc2[N+](=O)[O-])[nH]1`, the values for the Ki at Cathepsin B [4] and at Cathepsin B [6] were 6 µM and 11.9 µM, respectively. In addition, the fold change (FC) at Cathepsin B [5] stood at 0.24.

As for `COc1nc(N[C@H](CCC(=O)O)C(=O)O)nc(OC)n1`, the inhibition at Cathepsin B [1] is -5.48%; in test [3], 0.34%.

As to `CC(C)(C)c1ccccc1Nc1nc(Cl)nc(Cl)n1`, the inhibition on Cathepsin B [1] was -7.27%; in test [2] it was 4.36%; in test [3], -4.16%.

Consider `CN(CCO)c1nc(Cl)nc(Nc2ccccc2CCO)n1`, for which the inhibition at Cathepsin B [1] is -3.56%; in test [2], 11.6%; in test [3] it was 0.61%.

`O=c1nc(SCc2ccccc2)nc(SCc2cccc([N+](=O)[O-])c2)[nH]1`: the values for the Ki at Cathepsin B [4] and at Cathepsin B [6] were 3.3 µM and 11.3 µM, respectively. For the same molecule, the results for the inhibition in test [2] and in test [3] were 81.2% and 3.92%, respectively. Further, on Cathepsin B [5], the fold change (FC) was found to be 0.15.

For `COc1nc(OC)nc(Sc2ccccc2C(=O)N[C@@H](C)C(=O)OCc2ccccc2)n1`, the results for the inhibition (on Cathepsin B [1]; in test [2]; in test [3]) were 3.18%, -4.25% and 1.34%, respectively.

With `COc1cccc(CSc2nc(SCc3ccccc3)nc(=O)[nH]2)c1`, the Ki at Cathepsin B [4] was 21.9 µM; at Cathepsin B [6] it was 13 µM. Further, the fold change (FC) at Cathepsin B [5] stood at 0.42.

As for `COc1nc(Nc2ccccc2C(=O)O)nc(OC)n1`, the inhibition at Cathepsin B [1] was 6.34%; in test [2] it was -3.14%; in test [3] it was 2.63%.

Turning to `CCCSc1nc(SCc2ccccc2)nc(=O)[nH]1`, the inhibition in test [2] was -8.66%; in test [3], -4.82%. The fold change (FC) at Cathepsin B [5] was 0.

`OCCc1ccccc1Nc1nc(Cl)nc(Cl)n1`: the inhibition at Cathepsin B [1] is -3.38%.

On to `COc1nc(OC)nc(Sc2ccccc2C(=O)O)n1`, for which the values for the inhibition (on Cathepsin B [1]; in test [2]) were 2.35% and 15.8%, respectively.

Regarding `COc1ccc(CCNc2nc(Cl)nc(Cl)n2)cc1OC`, the inhibition is -9.7% on Cathepsin B [1], -0.33% in test [2] and -2.17% in test [3].

With `N#Cc1ccccc1CSc1nc(SCc2ccccc2)nc(=O)[nH]1`, the Ki at Cathepsin B [4] was determined as 10.5 µM; at Cathepsin B [6], 40.7 µM. Further, the fold change (FC) at Cathepsin B [5] came out at 0.04.

For the molecule `O=C(O)c1ccccc1Sc1nc(Cl)nc(Cl)n1`, the inhibition is 2.3% at Cathepsin B [1] and -1.7% in test [3].

On to `COc1ccc(CSc2nc(SCc3ccccc3)nc(=O)[nH]2)cc1`, for which the Ki was found to be 10.3 µM on Cathepsin B [4] and 11.1 µM at Cathepsin B [6]. The fold change (FC) on Cathepsin B [5] amounted to 0.2.

As for `OCCc1ccccc1Nc1nc(Cl)nc(N2CCOCC2)n1`, the inhibition is -4.76% on Cathepsin B [1] and -8.72% in test [3].

As to `N#Cc1ccc(CSc2nc(SCc3ccccc3)nc(=O)[nH]2)cc1`, the Ki was found to be 10.8 µM at Cathepsin B [4] and 24.3 µM on Cathepsin B [6]. The results for the inhibition in test [2] and in test [3] were 44.9% and 1.55%, respectively. Besides, the fold change (FC) at Cathepsin B [5] stood at 0.07.

`N#Cc1cccc(CSc2nc(SCc3ccccc3)nc(=O)[nH]2)c1`: the inhibition constant Ki at Cathepsin B [4] is 9.1 µM; on Cathepsin B [6], 46.7 µM. The fold change (FC) at Cathepsin B [5] was determined as 0.02.

Regarding `C[C@@H](NC(=O)c1ccccc1Nc1nc(Cl)nc(Cl)n1)C(=O)O`, the figures for the inhibition (at Cathepsin B [1]; in test [2]) were -1.7% and -5.15%, respectively.

Turning to `O=c1nc(SCc2ccccc2)nc(SCc2cccc(Cl)c2)[nH]1`, the results for the Ki on Cathepsin B [4] and on Cathepsin B [6] were 4.5 µM and 5.4 µM, respectively. The fold change (FC) on Cathepsin B [5] was 0.28.

For the molecule `CCc1ccccc1Nc1nc(Cl)nc(Cl)n1`, the inhibition at Cathepsin B [1] was -3.44%; in test [2] it was -1.59%; in test [3], -2.26%.

Regarding `O=c1nc(SCc2ccccc2)nc(SCc2ccc([N+](=O)[O-])cc2)[nH]1`, the Ki at Cathepsin B [4] is 4 µM; at Cathepsin B [6], 10 µM. Also, the fold change (FC) on Cathepsin B [5] was 0.17.

With `COC(=O)c1ccccc1Oc1nc(OC)nc(OC)n1`, the inhibition was -0.33% at Cathepsin B [1], -9.64% in test [2] and -5.34% in test [3].

With `O=c1nc(SCc2ccccc2)nc(S)[nH]1`, the inhibition at Cathepsin B [1] is 2.5%; in test [2], 3.79%; in test [3], 9.63%.

For the molecule `O=c1nc(SCc2ccccc2)nc(SCc2ccc(Cl)cc2)[nH]1`, the inhibitory constant (Ki) at Cathepsin B [4] was determined as 2.5 µM; at Cathepsin B [6] it was 4.4 µM. Besides, the results for the inhibition in test [2] and in test [3] were 85.2% and 6.91%, respectively. For the same molecule, the fold change (FC) at Cathepsin B [5] was determined as 0.25.
